Bioassay records: PubChem BioAssay, The Scripps Research Institute Molecular Screening Center
Hits are enriched below; roughly 1.5% of the tested compounds scored in any of these assays.
ABHD4 inh = inhibitors of mouse ABHD4; 0.54% of 370,000 active; inhibition, % at 8.92 µM; Q8VD66; purified mABHD4, FP-Rh probe fluorescence polarization;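 active = inhibition exceeding the mean over every tested compound plus 3 SD, cut at about 30% in these data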;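 also: 0% = plate median of compound wells and 100% = S159A mutant with DMSO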
Target sequence (Q8VD66 whole entry, looked up): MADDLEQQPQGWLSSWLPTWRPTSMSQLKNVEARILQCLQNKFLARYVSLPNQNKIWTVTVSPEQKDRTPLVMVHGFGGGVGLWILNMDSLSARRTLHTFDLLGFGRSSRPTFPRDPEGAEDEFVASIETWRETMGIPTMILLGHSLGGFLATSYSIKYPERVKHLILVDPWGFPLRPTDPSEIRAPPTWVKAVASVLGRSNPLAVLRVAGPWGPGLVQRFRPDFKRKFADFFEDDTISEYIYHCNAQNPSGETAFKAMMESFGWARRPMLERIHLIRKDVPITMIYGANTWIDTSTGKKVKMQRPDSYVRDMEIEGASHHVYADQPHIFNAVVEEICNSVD
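assay system = mABHD4 protein | compound dosing = single nominal dose of 8.92 µM, 0.89% DMSO final | read-out basis = percent inhibition of probe binding, normalized to plate controls | schedule = Enzyme–compound pre-incubation 45 min, then probe 60 min, both 25 °C | detection = fluorescence polarization, excitation 525 nm, emission 598 nm, BODIPY TMR filters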
HTRA1 inh = inhibitors of human serine peptidase HTRA1; recombinant HTRA1, FP-rhodamine activity-based probe, fluorescence polarization; inhibition, % at 5.96 µM; 0.5% of 340,000 active; AID 504803; in the data active = inhibition above about 36%;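 also: 0% = enzyme with DMSO and 100% = wells lacking enzyme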
TCR CD3 inh = inhibitors of human TCR-CD3 interaction; TAMRA-labeled TCR probe fluorescence, biochemical; inhibition, % at 9.4 µM; 0.37% of 360,000 active; AID 651800; in the data active = inhibition above about 19%;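 also: recombinant mutant TCR 2C K166C tagged with TAMRA read by polarization; 0% = receptor in buffer alone and 100% = receptor with positive control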
DAGLB inh = blocks human DAGLB lipase activity; Q8NCG7; HEK293T DAGLB membrane lysate, EnzChek fluorogenic substrate; inhibition, % at 5.17 µM; 0.059% of 340,000 active; in the data active = inhibition above about 34%;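 also: 0% = enzyme with vehicle and 100% = wells lacking enzyme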
SIAE primary = blocks human sialic acid acetylesterase. 0.69% of 370,000 active. inhibition, % at 9.66 µM. AID 1053197. SIAE FP-Rh probe binding, fluorescence polarization;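 active = inhibition above a cutoff: mean of compounds within the control limits plus 3 SD of those, cut at about 17% in these data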;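 also: 0% = plate median of compound wells and 100% = probe without SIAE protein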
SIAE inh conf = confirmation of human SIAE inhibitors. inhibition, % at 9.66 µM. 13% of 2,300 active. shares compounds with SIAE primary. SIAE FP-Rh activity-based probe, fluorescence polarization. AID 1117263;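 active = mean inhibition of the replicates above the hit cutoff set in the primary screen, cut at about 17% in these data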;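 also: 0% = SIAE with DMSO and probe and 100% = probe without SIAE; inhibitors lower polarization as more probe stays unbound to SIAE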
Active calls of the source: *; . = no result given.

SMILES	ABHD4 inh	HTRA1 inh	TCR CD3 inh	DAGLB inh	SIAE primary	SIAE inh conf
COc1ccc(NC2CC(=O)N(C(C)C)C2=O)cc1 (configuration not stated)	5	11	-3	2	2	.
CCOc1ccc(CCNS(=O)(=O)c2cccc3nsnc23)cc1OCC	6	6	7	-1	17*	-1
CCOc1ccccc1/C=N/NC(=O)c1c(C)nc2ccc(Br)cn12	20	-2	2	-1	-2	.
CC(C)CNS(=O)(=O)/C=C/c1ccccc1CCNC(=O)OC(C)(C)C	1	.	.	.	0	.
COc1ccc(CCC(=O)N2c3ccccc3N=C(c3ccc(C(F)(F)F)cc3)C2C(=O)NC(C)C)cc1 (configuration not stated)	3	.	7	.	6	.
Cc1sc(NC(=S)Nc2ccc(F)cc2)c(C(N)=O)c1C	2	-4	1	0	17*	5
COC(=O)[C@]12C[C@H](CC(=O)NCc3ccc(OC)c(OC)c3)C(=O)N(CCc3ccc(OC)c(OC)c3)C1=C[C@H](C1CCCC1)O[C@@H]2C	-1	.	.	.	0	.
CS(=O)(=O)NCCCCCCNS(C)(=O)=O	-5	4	4	0	17*	0
O=C(/C=C/c1ccccc1)c1ccc(NC2=NCCCS2)cc1	1	-19	9	0	0	.
CCCCc1c(-c2ccccc2OC)ncn1C(C)c1ccc(Cl)cc1 (configuration not stated)	6	.	-2	.	4	.
O=C(O)C1(c2ccccc2)CCN(S(=O)(=O)c2ccc(F)c(F)c2)CC1	6	-1	-5	3	20*	4
O=C(CSc1nnc(-c2cccnc2)n1-c1ccc(Cl)cc1)Nc1cccc2ccccc12	2	.	.	.	5	.
CCNC(=S)NNC(=O)c1ccc(OC)cc1	-4	3	2	-3	17*	7
CCc1nnc(NC(=O)c2ccc(OC)cc2)s1	0	3	0	0	-8	.
CCCCCCCCN1C(=O)[C@@H](CC(=O)NCCc2ccccc2OC)C[C@@]2(C(=O)OC)C1=C[C@H](C(C)(C)C)O[C@@H]2C	6	.	-3	.	3	.
CC(=O)N1c2ccc(S(=O)(=O)NCc3ccccc3Cl)cc2CC1C (configuration not stated)	7	3	7	0	18*	3
Cn1cc(CC(=O)Nc2ccc(Nc3cccnc3)cc2)c2ccccc21	8	.	-7	.	21*	23*
CC(O)(c1cccc(F)c1)c1nc(-c2cnc3ccccc3c2)cs1 (configuration not stated)	-49	.	-3	.	-15	.
CCN1C(=O)N(C(C)=O)[C@@H]2C[C@H](C(=O)N3CCCC3)[C@H](C)[C@H](c3ccccc3)C[C@@H]21	-1	.	0	.	-3	.
COc1ccc(/C=N/Nc2nc3ccccc3[nH]2)c(OC)c1OC	8	10	0	1	21*	4
O=C(CSc1nnc(SCc2cccc3ccccc23)s1)N/N=C/c1c[nH]c2ccccc12	-8	-28	8	-1	30*	0
COc1ccc(NC(=O)CSc2nncn2C)cc1OC	-6	3	6	-2	33*	0
Cc1ccc(C)c(C(=O)CN2Cc3ccccc3C2=O)c1	1	1	0	1	23*	-4
Cc1ccc(NC2=CC(=O)CC(C)(C)C2)cc1Cl	-1	4	4	-3	20*	0
COC(=O)C1=C(C)N(Cc2ccccc2C(F)(F)F)C(=NCc2cc(OC)c(OC)c(OC)c2)NC1c1cccc(Cl)c1 (configuration not stated)	8	.	4	.	-6	.
SMILES	ABHD4 inh	HTRA1 inh	TCR CD3 inh	DAGLB inh	SIAE primary	SIAE inh conf
CCS(=O)(=O)N(C)C[C@@H]1OCc2ccccc2-c2c(n(C)c3ccccc23)C(=O)N([C@H](C)CO)C[C@@H]1C	0	.	-5	.	3	.
O=C(NC(Cc1c[nH]c2ccccc12)C(=O)Nc1ccc(F)c([N+](=O)[O-])c1)c1cccs1 (configuration not stated)	-10	-21	-1	2	19*	-30
CC1(C)CC2CC(C)(CN2S(=O)(=O)c2ccc(C(=O)Nc3ccc(Cl)c(S(=O)(=O)N4CCOCC4)c3)cc2)C1 (configuration not stated)	-11	3	3	-4	-44	.
COc1ccc(-c2[nH]c(-c3cccc(OC)c3)nc2SCC(=O)NC2CCCC2)cc1	22	-10	0	0	24*	2
COc1cc(CNc2ccc(N3CCOCC3)cc2)ccc1OCC(=O)NC(C)(C)C	17	10	5	3	19*	5
O=C(Nc1c(-c2ccccc2)nc2ncccn12)c1ccc(F)cc1	1	.	.	.	1	.
